# Screening data from PubChem BioAssay.
# Rows were chosen to be rich in hits. Some 9.8% of all compounds tested hit in one or more screens of this group.
# Calpain2 inh: blocks pig calpain II enzyme activity; purified calpain II, fluorogenic peptide substrate, 30 min; inhibition, % at 16 µM; hit rate 0.37% among 220,000; AID 1236;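 active = inhibition above about 50%, limit read from the data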
# Lmaj promast: reduces viability of Leishmania major promastigotes. resazurin fluorescence viability. inhibition, % at 10 µM. hit rate 9% among 200,000. AID 1063; in the data active = inhibition above about 50%;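 note: promastigotes grown with compound for 44 hours at 28 °C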
# PMI act satM6P: activators of human phosphomannose isomerase at near-saturating mannose 6-phosphate | coupled PMI enzyme assay, resazurin fluorescence, 20 min; active compounds read high; 1 = untreated enzyme, 0 = substrate-free blank | hit rate 0.34% among 190,000 | activation factor at 20 µM;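 active = activation factor of 2 or more at 20 µM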
# Target sequence (P34949 whole entry, looked up): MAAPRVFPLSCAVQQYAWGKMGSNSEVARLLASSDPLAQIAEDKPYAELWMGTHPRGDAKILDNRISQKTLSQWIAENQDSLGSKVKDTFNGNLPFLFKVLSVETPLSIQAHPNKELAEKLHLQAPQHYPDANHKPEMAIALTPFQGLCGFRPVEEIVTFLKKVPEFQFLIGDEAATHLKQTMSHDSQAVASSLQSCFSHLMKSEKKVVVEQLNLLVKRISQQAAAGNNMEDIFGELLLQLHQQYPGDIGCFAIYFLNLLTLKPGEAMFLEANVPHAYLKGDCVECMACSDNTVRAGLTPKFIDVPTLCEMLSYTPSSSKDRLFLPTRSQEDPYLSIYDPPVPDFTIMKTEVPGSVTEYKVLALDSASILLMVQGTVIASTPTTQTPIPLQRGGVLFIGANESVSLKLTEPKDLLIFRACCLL
#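 Test system – human PMI in coupled enzyme assay · Timing – 20 min incubation at room temperature · Detection – Diaphorase-driven resazurin-to-resorufin fluorescence, excitation 544, emission 590 nm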
# WT yeast gro inh: growth inhibition of WT yeast, mitochondrial fusion screen; inhibition, % at 10 µM; mitochondrial fusion phenotypic screen, WT strain; AID 1362; hit rate 2.1% among 190,000; in the data active = inhibition above about 58%; tested in S. cerevisiae
# Rad51 HR inh: blocks human Rad51 in homologous recombination; Q06609; hRad51 DNA strand exchange, fluorescence dequenching; inhibition, % at 10 µM; hit rate 0.085% among 200,000; AID 1385;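 active = inhibition above 40% at the single screening dose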
#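 System: human Rad51 nucleoprotein filaments preassembled on unlabelled ssDNA. Reagent: labelled 47-mer dsDNA for strand exchange. Schedule: 30-min compound preincubation and 15-min exchange, both room temperature. Measured by: FRET fluorescence dequenching, excitation 485 nm, emission 520 nm. Read-out: Fluorescence-based percent inhibition, control- and blank-normalised. Benchmarks: plate controls and plate blanks.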
# PMI activator: increases human mannose-6-phosphate isomerase activity; P34949; purified human PMI, coupled resazurin fluorescence, 20 min; active compounds read high; 1 = vehicle control, 0 substrate-free wells; activation factor at 20 µM; hit rate 0.005% among 190,000; AID 1214;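 active = activation factor of 2 or more at 20 µM, relative to plate controls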
# Hits are given with their value; – = inactive; · = no result shown.
SMILES,Calpain2 inh,Lmaj promast,PMI act satM6P,WT yeast gro inh,Rad51 HR inh,PMI activator
CCCc1ccc(-c2cc(C(=O)NC3=NCCS3)c3ccccc3n2)cc1,–,–,–,79.5,–,–
Nc1nc(SCc2ccc(Cl)cc2Cl)n[nH]1,–,–,–,–,–,–
Cc1ccc(NC(=S)NNC(=O)c2ccccc2O)c(C)c1,–,–,–,–,·,–
O=C(N/N=C\c1ccc2c(c1)OCO2)c1ccc(Cn2cc(Br)c([N+](=O)[O-])n2)o1,–,83,–,–,–,–
COC(=O)CSc1cc(SCC(=O)OC)c(C#N)c(SCC(=O)OC)c1,–,64,–,–,–,–
O=C(c1cc2cc([N+](=O)[O-])ccc2s1)N1CCCCC1,55,–,–,–,–,–
CNC(=O)Nc1ccccc1C(=O)Nc1ccccc1,–,·,·,·,–,·
Cc1nc(=S)c2c([nH]1)-c1ccccc1CC21CCCCC1,–,·,·,·,–,·
CC(=O)c1ccc(OCC(=O)Nc2ccc3nc(C)sc3c2)cc1,–,–,–,–,–,–
CC1CCC/C(=N\NC(=O)c2ccncc2)C1 (stereo not drawn),–,–,–,–,–,–
O=C(Nc1nc2ccccc2[nH]1)C1CCCO1 (stereo not drawn),–,–,–,–,–,–
OC(CN1c2ccccc2Sc2ccccc21)Cn1nnc2ccccc21 (stereo not drawn),–,–,–,–,–,–
COC(=O)c1cn(C(=O)OC)c2ccccc12,–,–,–,66,–,–
S=C(NCc1ccccc1Cl)Nc1ccccc1Cl,–,–,–,–,–,–
Fc1ccc(Nc2ccc3ccccc3n2)c(F)c1,–,–,–,–,–,–
CCCNC(=O)Cn1c(=O)/c(=C\c2ccc(-c3cccc([N+](=O)[O-])c3)o2)s/c1=C\C(=O)C(C)(C)C,–,63,–,–,–,–
CC(=O)NC(C)CCc1ccccc1 (stereo not drawn),–,·,·,·,–,·
CC(C)(C)NC(=O)CCc1ncc(C(F)(F)F)cc1Cl,–,–,–,–,–,–
Cc1cccc(OCCCC(=O)Nc2ccc(N(C)C)cc2)c1,–,97,–,–,–,–
CC/C(=C(/CC)c1ccc(O)cc1)c1ccc(O)cc1,–,–,–,76,–,–
O=C(CN1CCC(n2nnc3cc(C(F)(F)F)ccc32)CC1)N1CCc2ccccc21,–,56,–,–,–,–
CC(C)Oc1ccc(C2CC(=O)N(c3cccc(Br)c3)C2=O)cc1 (stereo not drawn),–,·,·,·,·,·
Cc1nc(-c2nnc(SCC(=O)Nc3ccc(C(F)(F)F)cc3)n2C)cs1,–,·,·,·,·,·
N=c1n(CCN2CCCCC2)c2ccccc2n1CC(O)c1cccc(Br)c1 (stereo not drawn),–,100,–,–,–,–
O=C(NNC(=O)c1cc(-c2ccc(Cl)c(Cl)c2)nc2ccccc12)Nc1ccccc1,–,61.0,–,–,·,–
SMILES,Calpain2 inh,Lmaj promast,PMI act satM6P,WT yeast gro inh,Rad51 HR inh,PMI activator
COc1ccc(C(=O)C[n+]2ccc3c(c2)nc(-c2ccccc2)n3C)cc1,–,68.0,–,–,·,–
O=C(NCc1cccnc1)/C(=C\c1ccc(-c2cccc(Cl)c2)o1)S(=O)(=O)c1ccccc1,–,100.3,–,–,·,–
COc1ccc(-n2nc([N+](=O)[O-])c(=NCCc3ccccc3)n2O)cc1,–,96.0,–,–,–,–
COCCNC(=O)/C(C#N)=C/c1ccc(-c2ccc(S(=O)(=O)N3CCOCC3)cc2)o1,–,78,–,–,–,–
O=C(COC(=O)c1cc[n+]([O-])cc1)NCc1ccccc1Cl,–,–,–,–,–,–
CCCc1ccc(/C=C2\C(=O)c3ccccc3C(O)=C2C(=O)OCC)cc1,–,–,–,59,–,–
C=CCN(c1ccccc1Cl)S(=O)(=O)c1cc(C(=O)N2CCCC2)ccc1Cl,–,·,·,·,·,·
Cc1ccc(Nc2cc(C)nn2-c2nc(C)cc(C)n2)cc1,–,92,–,75,–,–
O=C(CCl)Nc1ccc(N=Nc2ccccc2)cc1,–,99.9,–,–,–,–
COc1ccc(CN2CCN(C(=O)C3CCC(CNS(=O)(=O)c4ccc(C)cc4)CC3)CC2)c(OC)c1OC (stereo not drawn),–,–,–,–,–,–
